SIAE primary = human SIAE inhibitors, primary screen, biochemical, fluorescence polarization, FP-Rh probe, 1536-well HTS; SIAE FP-Rh probe binding; inhibition, % at 9.66 µM; 0.69% of 370,000 active; AID 1053197, 2014;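 active means inhibition above a cutoff: mean of compounds within the control limits plus 3 SD of those, cut at about 17% in these data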
DDE Tn6 FP inh = inhibitors of Tn6 peptide binding to fibrin DD(E), primary screen, biochemical, fluorescence polarization, human fibrin, Tn6 probe; Fibrinogen beta chain (Homo sapiens), P02675; Fibrin DD(E) TRITC-Tn6 fluorescence polarization displacement; inhibition, % at 8.3 µM; 0.21% of 370,000 active; AID 720509, 2013;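 active means inhibition above a per-campaign cutoff: mean of compounds within control limits plus 3 SD, cut at about 15% in these data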
HTRA1 inh = HTRA1 serine protease inhibitors, primary screen, biochemical, fluorescence polarization, HTS; recombinant HTRA1, FP-rhodamine activity-based probe; 0.5% of 340,000 active; inhibition, % at 5.96 µM; Q92743; in the data active means inhibition above about 36%
Tn7 DDE FP = inhibitors of Tn7 peptide binding to fibrin DD(E), primary screen, biochemical, fluorescence polarization, human fibrin, Tn7 probe; FP displacement of FITC-Tn7 peptide from fibrin DD(E); 0% = median of compound wells per plate; inhibition, % at 8.3 µM; 0.13% of 370,000 active; AID 720508, 2013;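 active means inhibition above the mean of compounds falling within the control limits plus 3 SD of them, cut at about 14% in these data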
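Assay system: Human fibrin DD(E) protein | Medium: Tris buffer with calcium and detergent, pH 7.8 | Reagent: 0.1 µM fluorescent Tn7 | Compound dosing: Single point at 8.3 µM | Times: 10 min preincubation, 3 h with tracer, room temperature | Detection: Fluorescence polarization of the labelled Tn7 tracer | Controls: Aha-Tn7 high control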
mABHD4 FP = ABHD4 inhibitors, primary screen, biochemical, fluorescence polarization, mouse; (Lyso)-N-acylphosphatidylethanolamine lipase (Mus musculus), Q8VD66; purified mABHD4, FP-Rh probe fluorescence polarization; inhibition, % at 8.92 µM; 0.54% of 370,000 active;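 active means inhibition exceeding the mean over every tested compound plus 3 SD, cut at about 30% in these data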
Target sequence (Q8VD66 whole entry, looked up): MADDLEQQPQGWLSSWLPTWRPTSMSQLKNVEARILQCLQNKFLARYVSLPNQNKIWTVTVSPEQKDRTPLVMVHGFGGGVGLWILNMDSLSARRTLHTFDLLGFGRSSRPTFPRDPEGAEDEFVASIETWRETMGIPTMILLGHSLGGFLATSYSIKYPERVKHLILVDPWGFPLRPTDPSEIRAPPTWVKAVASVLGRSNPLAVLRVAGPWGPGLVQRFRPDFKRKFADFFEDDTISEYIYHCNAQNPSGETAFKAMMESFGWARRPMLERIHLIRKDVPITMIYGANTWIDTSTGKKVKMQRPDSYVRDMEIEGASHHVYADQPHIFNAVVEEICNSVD
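Test system: mABHD4 protein; Read-out basis: % inhibition; Incubation: 45 min + 60 min at 25 °C; Repeats: single replicate; Technique: fluorescence polarization with parallel and perpendicular emission, 525/598 nm; Compound: 8.92 µM, single dose; Benchmarks: full inhibition S159A mutant plus DMSO, zero as sample-well median.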
TCR-CD3 inh = inhibitors of human TCR-CD3 interaction, primary screen, biochemical, fluorescence, TAMRA-labeled TCR probe; T-cell receptor (TCR); inhibition, % at 9.4 µM; 0.37% of 360,000 active; in the data active means inhibition above about 19%;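 further: recombinant mutant TCR 2C K166C tagged with TAMRA read by polarization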
SIAE confirm = human SIAE inhibitors, retest, confirmation, biochemical, fluorescence polarization, FP-Rh probe, triplicate; shares compounds with SIAE primary; AID 1117263, 2014; 13% of 2,300 active; inhibition, % at 9.66 µM; SIAE FP-Rh activity-based probe;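 active means mean inhibition of the replicates above the hit cutoff set in the primary screen, cut at about 17% in these data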;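 further: inhibitors lower polarization as more probe stays unbound to SIAE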
A number is an active result; n = inactive; x = no result shown. Rows were chosen to be rich in hits. Some 1.8% of all compounds tested hit in one or more screens of this group.

SMILES	SIAE primary	DDE Tn6 FP inh	HTRA1 inh	Tn7 DDE FP	mABHD4 FP	TCR-CD3 inh	SIAE confirm
C/C(=N\NC(=O)c1cccc(Cl)c1)c1cccc(NC(=O)c2ccco2)c1	n	n	n	n	n	n	x
CCOC(=O)/C(C)=N/Nc1nc(-c2ccc(NC(C)=O)cc2)cs1	20	n	x	n	n	n	n
CC(=O)Nc1ccc(C(=O)CN2C(=O)NC3(CCOc4ccccc43)C2=O)c(F)c1 (configuration not stated)	19.4	n	n	n	n	n	n
COCCNc1nc(NCc2cccc(OC)c2)c2sc(-c3ccccc3)cc2n1	34	n	x	n	n	n	31
O=S(=O)(CC1NCc2cc(F)ccc21)NCc1ccccc1 (configuration not stated)	n	n	x	n	n	x	x
O=C(CNc1ccc2ccccc2c1)N/N=C/c1ccc(OC(=O)/C=C/c2ccco2)cc1	21.7	n	n	n	n	n	n
CN(C)c1ccc(NC(=O)C2C3C=CC(C3)C2C(=O)O)cc1 (configuration not stated)	23.3	n	n	n	34.5	32.7	n
COC(=O)[C@H](CC(C)C)N(Cc1cn(Cc2ccc(C)cc2)nn1)S(=O)(=O)c1ccc(F)cc1Br	n	n	x	n	n	x	x
Cc1cccc(N=C2NC(=O)/C(=C/C=C/c3ccco3)S2)c1C	18.3	n	n	n	n	n	n
O=c1[nH]c2cc3c(cc2cc1CN(Cc1ccc2c(c1)OCO2)Cc1nnnn1CC1CCCO1)OCO3 (configuration not stated)	59.3	n	n	n	n	n	n
O=C(N[C@H](Cc1ccccc1)C(=O)N1CCN(C(=O)N2CCOCC2)CC1)[C@H]1O[C@@H](n2ccc(=O)[nH]c2=O)[C@H](O)[C@@H]1O	n	n	x	n	n	n	x
COc1ccc(NS(=O)(=O)c2cccs2)cc1S(=O)(=O)N1CCOCC1	n	n	n	n	n	n	x
Cc1cc2ccccn2c1C(=O)c1ccc(S(=O)(=O)N(C)C)cc1	19	n	n	n	n	n	n
COC(=O)C1CN(CCc2ccccc2)CCS(=O)(=O)N1Cc1ccc(C)cc1 (configuration not stated)	n	n	x	n	n	x	x
Cc1cccc2c(N=NC(=O)c3ccc(NS(=O)(=O)c4cccs4)cc3)c(O)[nH]c12	n	n	n	n	n	n	x
COCCNc1nc(NCc2ccc(NC(C)=O)cc2)c2sc(-c3ccccc3)cc2n1	27	n	x	n	n	n	18
Cc1nccn1-c1ccc(NC(=O)[C@@H](Cc2ccccc2)NC(=O)[C@H]2O[C@@H](n3ccc(=O)[nH]c3=O)[C@H](O)[C@@H]2O)cc1	54.4	n	x	n	n	n	43.8
COc1ccccc1NC(=S)OC1CCC12CCC(c1ccccc1)CC2 (configuration not stated)	n	n	x	n	n	x	x
COc1ccc(CNc2ccc3c(c2)ncn3C)cc1OC	17.8	n	n	n	n	n	n
Cc1ccc(C(=O)COC(=O)c2cccc(NC(=O)c3ccc([N+](=O)[O-])cc3[N+](=O)[O-])c2)cc1	21.1	n	n	n	n	n	n
Clc1ccc(-n2c(SCc3cccc4ccccc34)nnc2-c2ccccc2)cc1	n	n	x	n	n	x	x
O=S(=O)(c1cc2ccccc2s1)n1c(CN2CCOCC2)nc2ccccc21	n	n	x	n	n	x	x
CCN(C)c1nc(C)nc2c1nnn2Cc1ccccc1	n	n	x	n	n	x	x
c1ccc(CNc2nc(NCC3CC3)nc3cc(-c4ccccc4)sc23)cc1	n	n	x	n	n	n	x
O=C(Nc1ccc(F)cc1)Nc1nnc([C@@H]2C[C@H](O)[C@@H](CO)O2)s1	n	n	x	n	n	n	x
SMILES	SIAE primary	DDE Tn6 FP inh	HTRA1 inh	Tn7 DDE FP	mABHD4 FP	TCR-CD3 inh	SIAE confirm
O=C1S/C(=C\C=C\c2ccco2)C(=O)N1c1ccccc1	20.8	n	n	n	n	n	n
C=CCN1C(=O)[C@@H](CC(=O)NCCCN2CCCC2=O)[C@]2(C(=O)OC)CCCCC=C12	n	n	x	n	n	x	x
CCn1c(=O)cc(SCC(=O)Nc2ccc3c(c2)OCO3)c2ccccc21	x	x	n	x	x	x	x
CCOc1ccc(-n2cc(C(=O)NCCOC)c3cc(OC)c(OC)cc3c2=O)cc1	21.7	n	n	n	n	n	n
Cc1cccc(Cc2ncc(C(F)(F)F)cc2Cl)c1	19.3	n	n	n	n	n	n
c1ccc(OCCNc2nc(NCC3CC3)nc3cc(-c4ccccc4)sc23)cc1	22	n	x	n	n	n	21
Cn1c(N)c(N=O)c(=O)n(C)c1=O	17.1	n	n	n	n	n	n
COCCCN1C(=O)[C@H](CC(=O)N2CCN(C(=O)C3CC3)CC2)[C@]2(C(=O)OC)CCCCC=C12	n	n	x	n	n	x	x
COC(=O)[C@]12C[C@H](CC(=O)NCCCCc3ccccc3)C(=O)N(Cc3ccc(Cl)cc3Cl)C1=C[C@H](COCc1ccccc1)O[C@@H]2C	n	n	x	n	n	x	x
COc1ccc(NC(=S)N/N=C2\CC(C)(C)Oc3ccc(O)cc32)cc1	35	n	n	n	n	n	28
COc1ccc(OC)c([N+](=O)[O-])c1C(N)=O	33.0	n	n	n	n	n	n
NC(=O)COC(=O)c1c2c(nc3ccccc13)CCCCC2	17.1	n	n	n	n	n	n
COc1ccc(NC(C)=O)c([N+](=O)[O-])c1[N+](=O)[O-]	n	n	n	n	n	n	x
Cc1ccc(-n2c(SCC(=O)Nc3ccccc3-c3ccccc3)nnc2-c2ccco2)cc1	n	n	x	n	n	x	x
CCOC(=O)C(C)N1CC(=O)N(c2ccccc2)C1=O (configuration not stated)	17.6	n	n	n	n	n	n
Cc1cc(/C([O-])=C(/C(=S)Nc2ccc(F)cc2)[n+]2ccccc2)c(C)n1Cc1ccccc1Cl	22	n	n	n	n	n	n
Cc1ccc(C2(C)NC(=O)N(CC(=O)Nc3ccc(N4CCOCC4)cc3N3CCOCC3)C2=O)cc1 (configuration not stated)	18.7	n	n	n	n	n	n
C/C(C=NNC(=O)CSc1nnc(-c2ccc(Cl)cc2)n1-c1ccc(C)cc1)=C\c1ccccc1	n	n	x	n	n	x	x
CCOC(=O)COc1cc(N2C(=O)CSCC2=O)c(Cl)cc1Cl	71.5	n	n	n	n	n	n
CCN(CC(=O)Nc1c(C(=O)OC)[nH]c2ccc(Cl)cc12)c1ccc2c(c1)OCO2	21.2	n	n	n	n	n	n
CC(=O)c1ccc(NC(=O)NC2CCCCN(Cc3cccc(Cl)c3)C2=O)cc1 (configuration not stated)	n	n	x	n	n	x	x
O=C(CSc1nnc(-c2ccccc2)n1-c1ccc(Cl)cc1)c1ccc(Cl)cc1	n	n	x	n	n	x	x
CCOC(=O)c1c(C)[nH]c(C(=O)N/N=C\c2ccccc2O)c1C	n	n	n	n	n	n	x
CC(Sc1nnc(COc2ccc(Cl)cc2)o1)C(=O)Nc1ccc(N2CCOCC2)cc1 (configuration not stated)	n	n	n	n	n	n	x

High-throughput results: PubChem BioAssay, The Scripps Research Institute Molecular Screening Center
